# Tested on: U2OS
# Assay: Multiplex assay against U2OS
# Assay type: toxicity, cell-based
# Conditions: human
# Outline: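 On a CQ1 microscope at 37°C and 5% CO2, live cells were imaged after compound addition. They had been stained at seeding with Hoechst33342, BioTracker Green Microtubule Cytoskeleton Dye, MitoTracker Red and Annexin V Alexa Fluor 680. CellPathfinder machine-learning gating assigned cells to Hoechst high-intensity objects or normal cells, normal cells to healthy, pyknosed or fragmented nuclei, and pyknosed cells to mitotic or apoptotic. Tubulin, mitochondrial-mass and membrane-permeability phenotypes are per cents of healthy-nucleus cells.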
# [1] = 12 h, 1 µM, compound concentration 1 uM, replicate 1
# [2] = 12 h, 1 µM, compound concentration 1 uM, replicate 2
# [3] = 12 h, 10 µM, compound concentration 10 uM, replicate 1
# [4] = 12 h, 10 µM, compound concentration 10 uM, replicate 2
# [5] = 24 h, 1 µM, compound concentration 1 uM, replicate 1
# [6] = 24 h, 1 µM, compound concentration 1 uM, replicate 2
# [7] = 24 h, 10 µM, compound concentration 10 uM, replicate 1
# [8] = 24 h, 10 µM, compound concentration 10 uM, replicate 2
structure (smiles),measurement,setting,value
CCCS(=O)(=O)Nc1ccc(F)c(C(=O)c2c[nH]c3ncc(Cl)cc23)c1F [PLX-4720],Population Apoptotic (%),[1],55%
same,Population Fragmented Nuclei (%),[1],6%
same,Population Healthy Nuclei (%),[1],88%
same,Population Hoechst High Intensity Objects (%),[1],2%
same,Population Membrane Permeable-Phenotype (%),[1],14%
same,Population Mitochondria Different-Phenotype (%),[1],21%
same,Population Mitotic Cells (%),[1],44%
same,Population Normal (%),[1],97%
same,Population Pyknosed Nuclei (%),[1],5%
same,Population Tubulin-Different-Phenotype (%),[1],26%
same,Total Cell Count,[1],145
same,Population Apoptotic (%),[2],33%
same,Population Fragmented Nuclei (%),[2],7%
same,Population Healthy Nuclei (%),[2],89%
same,Population Hoechst High Intensity Objects (%),[2],15%
same,Population Membrane Permeable-Phenotype (%),[2],12%
same,Population Mitochondria Different-Phenotype (%),[2],24%
same,Population Mitotic Cells (%),[2],66%
same,Population Normal (%),[2],84%
same,Population Pyknosed Nuclei (%),[2],3%
same,Population Tubulin-Different-Phenotype (%),[2],28%
same,Total Cell Count,[2],153
same,Population Apoptotic (%),[3],50%
same,Population Healthy Nuclei (%),[3],89%
same,Population Hoechst High Intensity Objects (%),[3],3%
same,Population Membrane Permeable-Phenotype (%),[3],8%
same,Population Mitochondria Different-Phenotype (%),[3],30%
same,Population Mitotic Cells (%),[3],50%
same,Population Normal (%),[3],96%
same,Population Pyknosed Nuclei (%),[3],4%
same,Population Tubulin-Different-Phenotype (%),[3],26%
same,Total Cell Count,[3],164
same,Population Apoptotic (%),[4],0%
same,Population Fragmented Nuclei (%),[4],6%
same,Population Healthy Nuclei (%),[4],88%
same,Population Hoechst High Intensity Objects (%),[4],9%
same,Population Membrane Permeable-Phenotype (%),[4],11%
same,Population Mitochondria Different-Phenotype (%),[4],31%
same,Population Mitotic Cells (%),[4],100%
same,Population Normal (%),[4],90%
same,Population Pyknosed Nuclei (%),[4],5%
same,Population Tubulin-Different-Phenotype (%),[4],23%
same,Total Cell Count,[4],101
same,Population Apoptotic (%),[5],43%
same,Population Fragmented Nuclei (%),[5],5%
same,Population Healthy Nuclei (%),[5],86%
same,Population Hoechst High Intensity Objects (%),[5],3%
same,Population Membrane Permeable-Phenotype (%),[5],16%
same,Population Mitochondria Different-Phenotype (%),[5],26%
same,Population Mitotic Cells (%),[5],56%
same,Population Normal (%),[5],96%
same,Population Pyknosed Nuclei (%),[5],7%
same,Population Tubulin-Different-Phenotype (%),[5],22%
same,Total Cell Count,[5],201
same,Population Apoptotic (%),[6],11%
same,Population Fragmented Nuclei (%),[6],3%
same,Population Healthy Nuclei (%),[6],88%
same,Population Hoechst High Intensity Objects (%),[6],11%
same,Population Membrane Permeable-Phenotype (%),[6],9%
same,Population Mitochondria Different-Phenotype (%),[6],25%
same,Population Mitotic Cells (%),[6],88%
same,Population Normal (%),[6],88%
same,Population Pyknosed Nuclei (%),[6],8%
same,Population Tubulin-Different-Phenotype (%),[6],23%
same,Total Cell Count,[6],198
same,Population Apoptotic (%),[7],20%
same,Population Fragmented Nuclei (%),[7],2%
same,Population Healthy Nuclei (%),[7],92%
same,Population Hoechst High Intensity Objects (%),[7],2%
same,Population Membrane Permeable-Phenotype (%),[7],5%
same,Population Mitochondria Different-Phenotype (%),[7],32%
same,Population Mitotic Cells (%),[7],80%
same,Population Normal (%),[7],97%
same,Population Pyknosed Nuclei (%),[7],5%
same,Population Tubulin-Different-Phenotype (%),[7],24%
same,Total Cell Count,[7],152
same,Population Apoptotic (%),[8],57%
same,Population Fragmented Nuclei (%),[8],4%
same,Population Healthy Nuclei (%),[8],91%
same,Population Hoechst High Intensity Objects (%),[8],7%
same,Population Membrane Permeable-Phenotype (%),[8],7%
same,Population Mitochondria Different-Phenotype (%),[8],38%
same,Population Mitotic Cells (%),[8],42%
same,Population Normal (%),[8],92%
same,Population Pyknosed Nuclei (%),[8],3%
same,Population Tubulin-Different-Phenotype (%),[8],32%
same,Total Cell Count,[8],93
Cc1ccc2nc(NCCN)c3ncc(C)n3c2c1.O=C(O)C(F)(F)F.O=C(O)C(F)(F)F,Population Apoptotic (%),[1],29%
same,Population Fragmented Nuclei (%),[1],6%
same,Population Healthy Nuclei (%),[1],83%
same,Population Hoechst High Intensity Objects (%),[1],1%
same,Population Membrane Permeable-Phenotype (%),[1],6%
same,Population Mitochondria Different-Phenotype (%),[1],17%
same,Population Mitotic Cells (%),[1],70%
same,Population Normal (%),[1],98%
same,Population Pyknosed Nuclei (%),[1],10%
same,Population Tubulin-Different-Phenotype (%),[1],27%
same,Total Cell Count,[1],235
same,Population Apoptotic (%),[2],4%
same,Population Fragmented Nuclei (%),[2],8%
same,Population Healthy Nuclei (%),[2],75%
same,Population Hoechst High Intensity Objects (%),[2],13%
same,Population Mitotic Cells (%),[2],95%
same,Population Normal (%),[2],86%
same,Population Pyknosed Nuclei (%),[2],16%
same,Population Tubulin-Different-Phenotype (%),[2],17%
same,Total Cell Count,[2],151
same,Population Apoptotic (%),[3],28%
same,Population Fragmented Nuclei (%),[3],17%
same,Population Healthy Nuclei (%),[3],65%
same,Population Hoechst High Intensity Objects (%),[3],8%
same,Population Membrane Permeable-Phenotype (%),[3],17%
same,Population Mitochondria Different-Phenotype (%),[3],11%
same,Population Mitotic Cells (%),[3],71%
same,Population Normal (%),[3],91%
same,Population Pyknosed Nuclei (%),[3],17%
same,Population Tubulin-Different-Phenotype (%),[3],17%
same,Total Cell Count,[3],132
same,Population Apoptotic (%),[4],50%
same,Population Fragmented Nuclei (%),[4],27%
same,Population Healthy Nuclei (%),[4],53%
same,Population Hoechst High Intensity Objects (%),[4],12%
same,Population Membrane Permeable-Phenotype (%),[4],15%
same,Population Mitochondria Different-Phenotype (%),[4],13%
same,Population Mitotic Cells (%),[4],50%
same,Population Normal (%),[4],87%
same,Population Pyknosed Nuclei (%),[4],18%
same,Population Tubulin-Different-Phenotype (%),[4],22%
same,Total Cell Count,[4],123
same,Population Apoptotic (%),[5],33%
same,Population Fragmented Nuclei (%),[5],2%
same,Population Healthy Nuclei (%),[5],93%
same,Population Hoechst High Intensity Objects (%),[5],1%
same,Population Membrane Permeable-Phenotype (%),[5],7%
same,Population Mitochondria Different-Phenotype (%),[5],19%
same,Population Mitotic Cells (%),[5],66%
same,Population Normal (%),[5],98%
same,Population Pyknosed Nuclei (%),[5],3%
same,Population Tubulin-Different-Phenotype (%),[5],31%
same,Total Cell Count,[5],309
same,Population Apoptotic (%),[6],18%
same,Population Fragmented Nuclei (%),[6],6%
same,Population Healthy Nuclei (%),[6],84%
same,Population Hoechst High Intensity Objects (%),[6],8%
same,Population Mitochondria Different-Phenotype (%),[6],32%
same,Population Mitotic Cells (%),[6],81%
same,Population Normal (%),[6],91%
same,Population Pyknosed Nuclei (%),[6],9%
same,Population Tubulin-Different-Phenotype (%),[6],20%
same,Total Cell Count,[6],192
same,Population Apoptotic (%),[7],76%
same,Population Fragmented Nuclei (%),[7],27%
same,Population Healthy Nuclei (%),[7],30%
same,Population Hoechst High Intensity Objects (%),[7],8%
same,Population Membrane Permeable-Phenotype (%),[7],32%
same,Population Mitochondria Different-Phenotype (%),[7],26%
same,Population Mitotic Cells (%),[7],23%
same,Population Normal (%),[7],91%
same,Population Pyknosed Nuclei (%),[7],41%
same,Population Tubulin-Different-Phenotype (%),[7],32%
same,Total Cell Count,[7],123
same,Population Apoptotic (%),[8],61%
same,Population Fragmented Nuclei (%),[8],29%
same,Population Healthy Nuclei (%),[8],36%
same,Population Hoechst High Intensity Objects (%),[8],14%
same,Population Membrane Permeable-Phenotype (%),[8],24%
same,Population Mitochondria Different-Phenotype (%),[8],42%
same,Population Mitotic Cells (%),[8],38%
same,Population Normal (%),[8],85%
same,Population Pyknosed Nuclei (%),[8],34%
same,Population Tubulin-Different-Phenotype (%),[8],30%
same,Total Cell Count,[8],106

# From ChEMBL document CHEMBL4689842, “EUbOPEN Chemogenomics Library wave 1” (2021)
